Reference: ChEMBL document CHEMBL1150669, “Isolation and characterization of novel oligosaccharides related to Ziracin” (2002)

Tests used:
Format in all cases: functional
Staphylococcus aureus [1] = assay: Antimicrobial activity against Staphylococcus aureus at 2 ug/8 mm disk at pH 8 by agar diffusion method
Summary of the method: (§1)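 Agar disk diffusion against S. aureus. Samples dissolved at 1 mg/mL in CH2Cl2/MeOH (95:5 v/v), plus a 10-fold dilution in the same vehicle; 20 µL of each applied to 8 mm paper disks and air-dried 30 min. Disks placed on S. aureus-seeded agar at pH 7 and pH 8, incubated overnight at 35 °C. Read-out: inhibition zone diameter (mm).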

Staphylococcus aureus [2] = assay: Antimicrobial activity against Staphylococcus aureus at 2 ug/8 mm disk at pH 7 by agar diffusion method; summary of the method: as §1
Staphylococcus aureus [3] = assay: Antimicrobial activity against Staphylococcus aureus at 20 ug/8 mm disk at pH 7 by agar diffusion method; summary of the method: as §1
Staphylococcus aureus [4] = assay: Antimicrobial activity against Staphylococcus aureus at 20 ug/8 mm disk at pH 8 by agar diffusion method; summary of the method: as §1

Compound	inhibition zone (IZ) (Staphylococcus aureus [1]) [mm]	inhibition zone (IZ) (Staphylococcus aureus [2]) [mm]	inhibition zone (IZ) (Staphylococcus aureus [3]) [mm]	inhibition zone (IZ) (Staphylococcus aureus [4]) [mm]
COC[C@H]1O[C@@H](O[C@@H]2OC[C@@H]3O[C@@]4(OC[C@@H](OC(=O)c5c(C)cc(O)cc5O)[C@H](OC=O)[C@H]4O)O[C@H]3[C@H]2O)[C@@H](OC)[C@@H](O)[C@@H]1O[C@@H]1O[C@H](C)[C@H](OC)[C@H](O[C@@H]2O[C@H](C)[C@H]3O[C@]4(C[C@@H](O)[C@H](O[C@H]5C[C@@H](O[C@H]6C[C@](C)([N+](=O)[O-])[C@@H](OC)[C@H](C)O6)[C@H](OC(=O)c6c(C)c(Cl)c(O)c(Cl)c6OC)[C@@H](C)O5)[C@@H](C)O4)O[C@]3(C)[C@@H]2O)[C@H]1O	15	17	21	18
COC[C@H]1O[C@@H](O[C@@H]2OC[C@@H]3O[C@@]4(OC[C@@H](OC(=O)c5c(C)cc(O)cc5O)[C@@H]5OCO[C@H]54)O[C@H]3[C@H]2O)[C@@H](OC)[C@@H](O)[C@@H]1O[C@@H]1O[C@H](C)[C@H](OC)[C@H](O[C@@H]2O[C@H](C)[C@H]3O[C@]4(C[C@@H](O)[C@H](O[C@H]5C[C@@H](O[C@H]6C[C@](C)([N+](=O)[O-])[C@@H](OC)[C@H](C)O6)[C@H](OC(=O)c6c(C)cc(O)c(Cl)c6OC)[C@@H](C)O5)[C@@H](C)O4)O[C@]3(C)[C@@H]2O)[C@H]1O	16	17	20	17
COC[C@H]1O[C@@H](O[C@@H]2OC[C@@H]3O[C@@]4(OC[C@@H](OC(=O)c5c(C)cc(O)cc5O)[C@@H]5OCO[C@H]54)O[C@H]3[C@H]2O)[C@@H](OC)[C@@H](O)[C@@H]1O[C@@H]1O[C@H](C)[C@H](OC)[C@H](O[C@@H]2O[C@H](C)[C@H]3O[C@]4(C[C@@H](O)[C@H](O[C@H]5C[C@@H](O[C@H]6C[C@](C)([N+](=O)[O-])[C@@H](O)[C@H](C)O6)[C@H](OC(=O)c6c(C)c(Cl)c(O)c(Cl)c6OC)[C@@H](C)O5)[C@@H](C)O4)O[C@]3(C)[C@@H]2O)[C@H]1O	18	20	23	20
COC[C@H]1O[C@@H](O[C@@H]2OC[C@@H]3O[C@@]4(OC[C@@H](OC(=O)c5c(C)cc(O)cc5O)[C@@H]5OCO[C@H]54)O[C@H]3[C@H]2O)[C@@H](OC)[C@@H](O)[C@@H]1O	8	8	10	8
COC[C@H]1O[C@@H](O[C@@H]2OC[C@@H]3O[C@@]4(OC[C@@H](OC(=O)c5c(C)cc(O)cc5O)[C@@H]5OCO[C@H]54)O[C@H]3[C@H]2O)[C@@H](OC)[C@@H](O)[C@@H]1O[C@@H]1O[C@H](C)[C@H](OC)[C@H](O[C@@H]2O[C@H](C)[C@H]3O[C@]4(C[C@@H](O)[C@H](O[C@H]5C[C@@H](O[C@H]6C[C@](C)([N+](=O)[O-])[C@@H](OC)[C@H](C)O6)[C@H](OC(=O)c6c(C)cc(O)c(Cl)c6O)[C@@H](C)O5)[C@@H](C)O4)O[C@]3(C)[C@@H]2O)[C@H]1O	16	17	22	18
COC[C@H]1O[C@@H](O[C@@H]2OC[C@@H]3O[C@@]4(OC[C@@H](OC(=O)c5c(C)cc(O)cc5O)[C@@H]5OCO[C@H]54)O[C@H]3[C@H]2O)[C@@H](OC)[C@@H](O)[C@@H]1O[C@@H]1O[C@H](C)[C@H](OC)[C@H](O[C@@H]2O[C@H](C)[C@H]3O[C@]4(C[C@@H](O)[C@H](O[C@H]5C[C@@H](O[C@H]6C[C@](C)([N+](=O)[O-])[C@@H](OC)[C@H](C)O6)[C@H](OC(=O)c6c(C)c(Cl)c(O)c(Cl)c6OC)[C@@H](C)O5)[C@@H](C)O4)O[C@]3(C)[C@@H]2O)[C@H]1O [EVERNIMICIN]	19	23	26	21
